Screening results: PubChem BioAssay, Broad Institute
The list is a sample of the results.
PGC1a acetyl up: raises PGC1a acetylation signal in U2OS cells. U2OS PGC1a acetylation AlphaScreen, overnight. activation, % at 15.6 µM. hit rate 0.21% among 350,000. AID 651723;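 active = every replicate reaching activation of at least 50%, whatever the mean replicate activation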;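 also: hits raise the AlphaScreen acetylation signal above neutral controls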
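Test system: U2OS cells expressing flag-PGC1a plus GCN5; Amount: 7000 U2OS cells per well; Compound: single test concentration per compound; Incubation: compound overnight at 37 °C, each detection step 1 h RT; Signal: AlphaScreen lysate read.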
Hep G6PC suppr: PGC-1a acetylation activators affecting G6PC expression in hepatocytes; shares compounds with PGC1a acetyl up; primary mouse hepatocytes, G6PC mRNA qPCR, forskolin; 240 tested, under 10 active; AID 743463; G6PC suppression (normalized activity, % of positive control; higher = more suppression), % at 26 µM;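 active = dose curves showing G6PC suppression whose half-maximal dose is at most twice the top valid dose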;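 also: G6PC expression relative to GAPDH housekeeping gene as delta delta Ct; 0% = median of neutral control wells and 100% = median of positive control wells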
PCK1 hep suppr: PGC-1a acetylation activators affecting PCK1 expression in hepatocytes; shares compounds with PGC1a acetyl up; primary mouse hepatocytes, PCK1 mRNA qPCR, forskolin-stimulated; PCK1 expression decrease, unspecified at 26 µM; 230 tested, under 10 active;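 active = compounds lowering PCK1 expression whose fitted half-maximal concentration is at most twice the top tested dose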;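 also: values are delta delta Ct of PCK1 relative to GAPDH; higher delta delta Ct means lower PCK1 expression so positive values indicate hits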
PGC1a hep suppr: hepatocyte PGC-1a expression change via PGC-1a acetylation activation | shares compounds with PGC1a acetyl up | max activity (PGC-1a expression decrease), % | 240 tested, under 10 active | primary mouse hepatocytes, PGC-1a mRNA qPCR, forskolin; top dose 26 µM;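 active = compound lowering PGC-1a expression with fitted half-maximal concentration at most twice its top tested dose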;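 also: 0% = neutral control wells median and 100% = positive control wells median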
Active calls of the source: *.

SMILES	PGC1a acetyl up	others
CC(=O)OC[C@]12CCC(C)=C[C@H]1O[C@@H]1[C@H](O)[C@@H](OC(C)=O)[C@@]2(C)[C@]12CO2	-86
C[C@H]1C[C@@H](C)C(=O)[C@@H]([C@H](O)CC2CC(=O)NC(=O)C2)C1	-68
O=C1NC2C(=CC(O)C(O)C2O)c2cc3c(c(O)c21)OCO3 (stereo not drawn)	-63
Cc1ccc(OC(=O)N(C)C[C@H]2OCc3ccccc3-c3c(n(C)c4ccccc34)C(=O)N([C@H](C)CO)C[C@H]2C)cc1	229*	Hep G6PC suppr=92;PCK1 hep suppr=101;PGC1a hep suppr=158
CC1=NN(c2ccccc2)C(=O)/C1=C/c1c(O)[nH]c(=O)[nH]c1=O	-49
c1ccc2c(N3CCNCC3)cccc2c1	-49
CC1CCCN(CC(=O)N2CCCc3ccccc32)C1 (stereo not drawn)	-43
CC1=CC2OC3CC4OC(=O)C=CC=CC(=O)OCCC(C)C(O)C(=O)OCC2(CC1)C4(C)C31CO1 (stereo not drawn)	-77
O=[N+]([O-])c1ccc(N2CCOCC2)c2c1no[n+]2[O-]	-84
O=C1CN=C(c2ccc[nH]2)c2cc(Cl)ccc2N1	-41
COc1ccc(C[C@H]2NC[C@H](O)[C@H]2OC(C)=O)cc1	-90
CC(C)(C)n1nnnc1C(CCc1ccccc1)N1CCC2(CC1)C(=O)NCN2c1ccccc1 (stereo not drawn)	71*
CCc1ccc(N2C(=O)NC(=O)/C(=C\C=C\c3ccco3)C2=O)cc1	114*
CC(=O)OC1CC(OC2C(O)CC(OC3C(O)CC(OC4CCC5(C)C(CCC6C5CCC5(C)C(C7=CC(=O)OC7)C(O)CC65O)C4)OC3C)OC2C)OC(C)C1OC1OC(CO)C(O)C(O)C1O (stereo not drawn)	-42
CCN(CC)c1ccc(N=Cc2c(O)n(-c3ccc(OC)cc3)c(=O)[nH]c2=O)cc1	-46
C=C1C(=O)OC2CC3(C)OC3CCC(C)=CC(OC(C)=O)C12 (stereo not drawn)	118*
CC1CC(C)(O)CC(C(O)CC2CC(=O)NC(=O)C2)C1=O (stereo not drawn)	-77
C[C@]12CC[C@H]3[C@@H](CC[C@]4(O)C[C@@H](O)CC[C@]34C=O)[C@@]1(O)CC[C@@H]2C1=CC(=O)OC1	-96
O=C1NCN(c2ccccc2)C12CCN(C(c1cc3ccccc3o1)c1nnnn1C1CCCCC1)CC2 (stereo not drawn)	84*
CCOC(=O)CNC(=O)N1Cc2ccc(Br)cc2-n2nncc2C1	-41
CC1CCC/C=C/C2CC(O)CC2C(O)/C=C/C(=O)O1 (stereo not drawn)	-73
C[C@H]1CCC/C=C/[C@@H]2C[C@H](O)C[C@H]2[C@@H](O)/C=C/C(=O)O1	-37
CC(C)(O)/C=C/C(=O)[C@](C)(O)C1[C@H](O)C[C@@]2(C)C3CC=C4C(C[C@H](O)[C@@H](O)C4(C)C)[C@]3(C)C(=O)C[C@]12C (stereo partly drawn)	-65
CCC1CN2CCc3cc(OC)c(OC)cc3C2CC1CC1NCCc2c1[nH]c1ccc(O)cc21 (stereo not drawn)	-70
COc1ccc(-n2c(O)c(C=NCCCn3ccnc3)c(=O)[nH]c2=O)cc1	68*
CC1CCOC(=O)C=CC=CC(=O)OC2CC3OC4C5OC5(C)C(O)CC4(COC(=O)C1O)C2(C)C31CO1 (stereo not drawn)	-77
CN1C2CCC1/C(=C/c1ccccn1)C(=O)/C2=C\c1ccccn1	-78
CCOc1ccccc1CNCCc1ccc2c(c1)OCO2	-40
CC(=O)OC1CC(OC2C(O)CC(OC3C(O)CC(OC4CCC5(C)C(CCC6C5CCC5(C)C(C7=CC(=O)OC7)CCC65O)C4)OC3C)OC2C)OC(C)C1OC1OC(CO)C(O)C(O)C1O (stereo not drawn)	-56
C[C@@H]1O[C@@H](O[C@@H]2C=C3CCC4C(CC[C@]5(C)[C@@H](c6ccc(=O)oc6)CC[C@]45O)[C@@]3(C)CC2)[C@H](O)[C@H](O)[C@H]1O (stereo partly drawn)	-60
